Screens as filed in PubChem BioAssay.
TCR-CD3 inh – blocks the human TCR-CD3 interaction; AID 651800; actives 0.37% (n = 360,000); inhibition, % at 9.4 µM; TAMRA-labeled TCR probe fluorescence, biochemical; in the data active = inhibition above about 19%;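 note: recombinant mutant TCR 2C K166C tagged with TAMRA read by polarization; 0% = receptor in buffer alone and 100% = receptor with positive control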
Tn6 DDE FP – DD(E)-Tn6 binding inhibition, primary FP screen; Fibrin DD(E) TRITC-Tn6 fluorescence polarization displacement; inhibition, % at 8.3 µM; actives 0.21% (n = 370,000);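 active = inhibition above a per-campaign cutoff: mean of compounds within control limits plus 3 SD, cut at about 15% in these data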;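 note: 0% = median of all compound wells on the plate and 100% = blocking peptide control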
SIAE inh – blocks human sialic acid acetylesterase. inhibition, % at 9.66 µM. actives 0.69% (n = 370,000). SIAE FP-Rh probe binding, fluorescence polarization. Q9HAT2. AID 1053197;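 active = inhibition above a cutoff: mean of compounds within the control limits plus 3 SD of those, cut at about 17% in these data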;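 note: 0% = plate median of compound wells and 100% = probe without SIAE protein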
mABHD4 FP – inhibits mouse alpha/beta hydrolase domain 4; Q8VD66; purified mABHD4, FP-Rh probe fluorescence polarization; actives 0.54% (n = 370,000); inhibition, % at 8.92 µM;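 active = inhibition exceeding the mean over every tested compound plus 3 SD, cut at about 30% in these data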;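 note: 0% = plate median of compound wells and 100% = S159A mutant with DMSO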
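Test system: mABHD4 protein | Buffer or medium: HEPES pH 7.0 buffer, 150 mM NaCl, 0.01% Pluronic F-127 | Probe or stimulus: FP-Rh fluorescent activity-based probe, added after compound pre-incubation | Timing: Pre-incubation 45 min, probe exposure 60 min, at 25 °C | Technique: Fluorescence polarization, excitation 525 nm, emission 598 nm, BODIPY TMR filters | Repeats: Single well per compound (singlicate)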
HTRA1 inh – inhibitors of human serine peptidase HTRA1; Q92743; actives 0.5% (n = 340,000); recombinant HTRA1, FP-rhodamine activity-based probe, fluorescence polarization; inhibition, % at 5.96 µM; in the data active = inhibition above about 36%;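 note: 0% = enzyme with DMSO and 100% = wells lacking enzyme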
Target sequence (Q92743 whole entry, looked up): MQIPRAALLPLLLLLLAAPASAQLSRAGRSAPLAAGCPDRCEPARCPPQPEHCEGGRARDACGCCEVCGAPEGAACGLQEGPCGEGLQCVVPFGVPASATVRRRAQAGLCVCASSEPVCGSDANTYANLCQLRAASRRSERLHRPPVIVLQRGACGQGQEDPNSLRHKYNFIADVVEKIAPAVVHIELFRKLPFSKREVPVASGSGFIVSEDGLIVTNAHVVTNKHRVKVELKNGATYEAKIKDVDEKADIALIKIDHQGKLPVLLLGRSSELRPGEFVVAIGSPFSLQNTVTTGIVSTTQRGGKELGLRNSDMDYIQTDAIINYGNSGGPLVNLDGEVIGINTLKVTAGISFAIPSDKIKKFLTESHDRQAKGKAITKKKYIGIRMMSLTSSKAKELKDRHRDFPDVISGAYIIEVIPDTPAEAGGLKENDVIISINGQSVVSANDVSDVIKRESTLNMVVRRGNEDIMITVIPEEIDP
DDE Tn7 FP inh – DD(E)-Tn7 binding inhibition, primary FP screen | P02675 | FP displacement of FITC-Tn7 peptide from fibrin DD(E); 0% = median of compound wells per plate | inhibition, % at 8.3 µM | actives 0.13% (n = 370,000) | AID 720508;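 active = inhibition above the mean of compounds falling within the control limits plus 3 SD of them, cut at about 14% in these data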;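 note: 0% = plate median of compound wells and 100% = 10 µM Aha-Tn7 peptide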
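assay system = human clot-derived fibrin DD(E) complex | quantity = Fibrin-DD(E) at 2 µM final | timing = 10 min preincubation, 3 h with tracer, room temperature | signal = fluorescence polarization | measure = percent inhibition | benchmarks = high control wells with 10 µM unlabelled Aha-Tn7 peptide (full inhibition) | replicates = singlicate testing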
SIAE inh conf – confirmation of human SIAE inhibitors; SIAE FP-Rh activity-based probe, fluorescence polarization; shares compounds with SIAE inh; actives 13% (n = 2,300); inhibition, % at 9.66 µM;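 active = mean inhibition of the replicates above the hit cutoff set in the primary screen, cut at about 17% in these data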;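 note: 0% = SIAE with DMSO and probe and 100% = probe without SIAE; inhibitors lower polarization as more probe stays unbound to SIAE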
Numbers without * were called inactive; · = no result given; ! = a repeat was not active. Hits are enriched below; roughly 1.8% of the tested compounds scored in any of these assays.

SMILES	TCR-CD3 inh	Tn6 DDE FP	SIAE inh	mABHD4 FP	HTRA1 inh	DDE Tn7 FP inh	SIAE inh conf
COc1ccc(/C=N/NC(=O)c2cccnc2)cc1CN1CCCc2ccccc21	-4	-12	22*	17	6	-1	19*
Cc1cc(NC(=O)COc2cc(F)cc(F)c2)n(-c2ccccc2)n1	·	-6	6	-5	·	9	·
CCN(CC)S(=O)(=O)c1cccc(C(=O)N/N=C/c2cccc(O)c2O)c1	9	-3	27*	16	14	-5	-7
COc1ccc2nc(C)cc(N/N=C/c3cccc(OC)c3O)c2c1	1	-7	24*	25	7	-9	18*
COc1cc(Cn2nnc3ccccc32)cc(Br)c1O	0	-8	23*	10	4	-5	2
CCN(CC)S(=O)(=O)c1ccc(C(=O)NCCSc2c[nH]c3ccccc23)cc1	-1	6	19*	-8	-11	3	0
CN1OC[C@@H]2CN[C@H](c3ccc(N4CCCCC4)cc3)C[C@@H]21	1	1	6	-3	·	0	·
CCCCN1C(=O)C(C(=O)OCC)CC2=C1CCCC2=O (stereo not drawn)	-4	0	1	5	11	-2	·
COc1cccc(NC(=O)C/C(C)=N/NC(=O)c2ccccc2Cl)c1	-7	2	3	-3	-2	0	·
C[C@@H]1O[C@@H](n2c3ccc(Cl)cc3c3ccc4c5cc(Cl)ccc5[nH]c4c32)[C@H](O)[C@H](O)[C@H]1O	·	-15	-10	-1	·	-9	·
COc1cccc(/C=N/Nc2nc3ccccc3[nH]2)c1O	-12	-14	17*	21	14	1	1
CCOC(=O)[C@@]12CCCC=C1N(CCc1ccc(Cl)cc1)C(=O)[C@H]2CC(=O)NCC1CCCCC1	·	12	-6	9	·	4	·
Cc1ccc(S(=O)(=O)N2CCN(C(=O)c3cccn3C)CC2)cc1	·	-2	5	2	·	1	·
COC(=O)[C@]12C[C@H](CC(=O)NCc3ccc(C)o3)C(=O)N(Cc3cccc4ccccc34)C1=C[C@H](COCc1ccccc1)O[C@@H]2C	·	-4	-3	-6	·	-7	·
CN(CCO)c1cccc2c1S(=O)(=O)N(Cc1cn(Cc3cccc(F)c3)nn1)Cc1ccccc1O2	·	-6	3	0	·	3	·
COc1ccc(C(=O)OCC(=O)c2ccc3c(c2)NC(=O)CO3)cc1OC	0	0	-9	0	1	-4	·
O=C(NNC(=S)Nc1ccccc1)Nc1ccccc1	-5	-9	5	4	3	0	·
Cc1ccccc1N=C1Nc2ccccc2N[C@]12C[C@H]1CCC(=O)N3CC[C@@H](C2)[C@@H]13	-3	-5	18*	8	5	4	1
COc1ccc(NC(=O)CCN2CCCCC2)cc1	-4	1	1	-2	3	8	·
C=CCN1[C@@H](CC(C)C)COc2cc(N3CCSCC3)ccc2S1(=O)=O	·	5	0	2	·	-2	·
Cc1cccc(NC(=S)NC(=O)/C=C/c2ccco2)c1	2	1	5	16	-7	2	·
c1ccc(-c2cc3c(ccc4nonc43)nn2)cc1	-5	-1	-2	1	0	7	·
O=c1[nH][nH]c(=O)c2cc([N+](=O)[O-])ccc12	0	7	18*!	8	6	-8	5
O=C(O)C1C2C=CC(C2)C1C(=O)NCCc1cccc(Cl)c1 (stereo not drawn)	-8	-3	22*	-2	2	-2	-9
O=C1c2ccccc2C(=O)N1Cc1ccco1	7	-1	2	5	-2	3	·
SMILES	TCR-CD3 inh	Tn6 DDE FP	SIAE inh	mABHD4 FP	HTRA1 inh	DDE Tn7 FP inh	SIAE inh conf
CCCn1c(=N)n(CC(=O)c2ccco2)c2ccccc21	-2	1	2	9	0	-2	·
CCCCNC(=O)NC1CCN(CC(=O)Nc2ccc3c(c2)OCCO3)CC1	·	-9	0	-6	·	1	·
COC(=O)c1sc(N/N=C/c2ccc(C(C)C)cc2)nc1C	6	-2	23*	4	8	7	7
COC(=O)C1CN(Cc2ccc(C)cc2)CCS(=O)(=O)N1Cc1cn(Cc2ccc(F)cc2)nn1 (stereo not drawn)	·	-3	60*	-2	·	0	-3
Cc1ccc(N(C)C(=O)c2ccc(CNc3c(N4CCC(C)CC4)c(=O)c3=O)cc2)cc1	-6	2	20*	8	2	1	2
COc1cc(NC(=O)c2cc3ccccc3cc2O)c(OC)cc1Cl	-5	-6	18*	7	-8	1	6
COc1ccccc1CCNC(=O)c1c(N)[nH]c(C(=O)c2ccccc2)c1-c1ccc(Br)cc1	6	-5	18*	7	·	-7	2
O=c1c2ccccc2n(Cc2ccco2)n1[C@@H](Cc1ccccc1)Cn1cc(-c2ccc(-c3ccccc3)cc2)nn1	·	-13	-1	-9	·	4	·
CN(C)S(=O)(=O)c1ccc(-c2csc(N/N=C/c3ccc(O)cc3)n2)cc1	-5	6	20*	-3	26	7	24*
CCN1CCN(c2ccc(S(=O)(=O)N3CCCCC3)cc2NC(=O)c2ccc(OC(F)F)cc2)CC1	7	-4	-2	0	-11	-7	·
C(=N\Nc1nc(Nc2ccccc2)nc(N2CCOCC2)n1)/c1c[nH]c2ccccc12	-9	-5	19*	15	·	-12	24*
CCCC(=O)N1CCC(O)(c2cccc(F)c2)CC1	-2	-2	49*	-4	2	-3	0
CCOC(=O)/C=C(\C)Sc1cc(O)c2ccccc2c1O	-8	-70	18*	34*	20	-2	-1
Cc1ccc(F)c(NC(=S)Nc2cccc3ccccc23)c1	10	0	18*	8	3	-2	-1
COC(=O)C1=C(O)/C(=C\c2ccc(CNS(=O)(=O)c3ccc(Cl)cc3)o2)N=C1C	14	-1	22*	29	34	-1	-5
O=C1NCCN(CC2CCN(CCc3ccccc3)CC2)C1=O	-8	-3	12	8	4	-2	·
CCN=c1scc(-c2ccco2)n1/N=C/c1ccc(O)cc1	5	-3	11	20	16	-7	·
